# Screens from PubChem BioAssay.
# In the library only some 2.1% were active in any assay of this set; here they are far more common.
# Runt-CBFb FRET – inhibitors of RUNX1 Runt–CBFb binding, primary screen, biochemical, FRET, Cerulean-Runt, Venus-CBFb, uHTS. Cerulean-Runt/Venus-CBFb FRET ratio 530/480, 1 h. inhibition, % at 20 µM. 0.46% of 220,000 active;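 active means inhibition over about 50% at 20 µM in the single-dose screen, limit read from the data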;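 further: 0% = DMSO wells and 100% = excess unlabeled CBFb competitor control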
#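 Measured by: fluorescence energy transfer, 422 nm excitation, 530/480 nm emission; Assay system: Cerulean-Runt domain; Medium: Tris pH 7.5 buffer with BSA; Measure: loss of energy transfer signal; Controls: 5 µM unlabeled CBFb as full-inhibition high control; Incubation: protein complex preformed 1 h, compound exposure 1 h, room temperature, dark.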
# Hck Nef HTS – inhibitors of Nef-activated human Hck kinase, primary screen, biochemical, Z-Lyte FRET, 384-well, Hck-YEEI; Recombinant Hck-YEEI plus Nef, Z-Lyte FRET kinase assay; inhibition, % at 20 µM; 0.68% of 220,000 active;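 active means Hck-Nef kinase inhibition above about 50%, limit read from the data; inactive means inhibition below that limit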;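 further: 0% = DMSO with Hck plus Nef and 100% = Hck alone without Nef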
# Target sequence (P08631 whole entry, looked up): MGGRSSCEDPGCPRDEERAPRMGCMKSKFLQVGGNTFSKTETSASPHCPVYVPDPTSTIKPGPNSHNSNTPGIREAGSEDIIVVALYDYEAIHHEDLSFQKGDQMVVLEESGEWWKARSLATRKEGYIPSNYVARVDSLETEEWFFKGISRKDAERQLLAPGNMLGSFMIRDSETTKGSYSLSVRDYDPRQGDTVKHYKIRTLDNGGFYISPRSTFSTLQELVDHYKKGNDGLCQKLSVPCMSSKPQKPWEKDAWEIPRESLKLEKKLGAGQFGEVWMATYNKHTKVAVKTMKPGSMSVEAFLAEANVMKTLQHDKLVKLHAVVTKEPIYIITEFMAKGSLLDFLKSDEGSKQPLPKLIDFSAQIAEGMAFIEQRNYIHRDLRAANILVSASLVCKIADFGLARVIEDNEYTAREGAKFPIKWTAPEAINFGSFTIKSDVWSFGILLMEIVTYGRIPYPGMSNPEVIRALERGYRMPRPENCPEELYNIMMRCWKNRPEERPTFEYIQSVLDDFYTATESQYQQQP
# L929 necroptosis – inhibitors of zVAD-triggered necroptosis, primary screen, L929 cells | viability rescue, % at 10 µM | L929 zVAD necroptosis rescue, ATP luminescence, 24 h; with zVAD 60 µM | 0.38% of 220,000 active | AID 1377, 2008;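 active means activation, scaled between plate controls, above about 75%, limit read from the data; inactive means activation under that limit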;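 further: 0% = zVAD with DMSO and 100% = DMSO alone without zVAD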
# TNF necrop inh – inhibitors of TNF-alpha triggered necroptosis, primary screen, cell-based, Jurkat FADD-/-, single concentration. Jurkat FADD-/- TNF necroptosis rescue, ATP luminescence, 24 h; 0 = TNF only, 100 = no-TNF cells. activation (protection from cell death), % at 10 µM. 0.068% of 220,000 active. AID 463075, 2010;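 active means activation, meaning protection from cell death, of at least 50% relative to plate controls; inactive means activation below 50%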;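 further: necroptosis triggered by 40 ng/mL TNF-alpha added together with compound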
# RanGTP-Imp inh – inhibitors of RanGTP-importin-beta interaction, primary screen, biochemical, FRET, CFP-Ran, YFP-importin-beta, homogeneous; inhibition, % (no concentration beside the values); cell-free CFP-Ran/YFP-importin-beta FRET ratio; AID 2216, 2009; 1.1% of 300,000 active; Ran GTPase (GTP-bound) - importin-beta complex;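 active means more than half of the replicate wells show a fall in the fluorescence ratio signal beyond about 16%, limit read from the data, passing the limit was not always enough; inconclusive means exactly half of the replicate wells pass the set limit; inactive means fewer than half of replicates pass the limit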;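 further: 0% = DMSO wells and 100% = Ran loaded with GDP instead of GTP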
# Runt-SMMHC FRET – inhibitors of RUNX1 Runt–CBFb-SMMHC binding, primary screen, biochemical, FRET, Cerulean-Runt, Venus-CBFb-SMMHC, uHTS; 0.74% of 220,000 active; inhibition, % at 20 µM; Runt-related transcription factor 1 (Homo sapiens) + Core-binding factor subunit beta …; Cerulean-Runt/Venus-CBFb-SMMHC FRET ratio 530/480, 1 h;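 active means mean inhibition across duplicate retests at 20 µM reaching about 50%, limit read from the data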;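 further: 0% = DMSO wells and 100% = wells with excess untagged CBFb-SMMHC; inhibitors lower the FRET ratio by blocking Runt binding to CBFb-SMMHC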
# Numbers without * were called inactive; ? = inconclusive; . = not tested or not shown.
SMILES,Runt-CBFb FRET,Hck Nef HTS,L929 necroptosis,TNF necrop inh,RanGTP-Imp inh,Runt-SMMHC FRET
Cc1ccc(S(=O)(=O)n2ccc3c(OCCOCCNCc4ccc(F)cc4)cccc32)cc1,.,.,.,.,2.0,.
Cc1ccccc1N(CC(=O)NCC1CCCO1)C(=O)CNS(=O)(=O)c1ccc(F)cc1 (stereo unspecified),.,.,.,.,4.1,.
O=C(c1ccc2nc(-c3ccco3)c(-c3ccco3)nc2c1)N1CCN(c2ccccc2)CC1,12.3,4.5,-0.1,-2.4,23.2*,-12.3
N#CC1=C(N)Oc2cc(O)c(Cl)cc2C1c1ccccc1F (stereo unspecified),.,.,.,.,131.2*,.
COCCCNC(=O)/C(C#N)=C/c1c(N2CCN(C)CC2)nc2ccccn2c1=O,.,.,.,.,87.2*,.
Cn1c(=O)cc(OCC(=O)NCc2ccccn2)c2ccccc21,-0.1,1.8,0.3,-3.1,1.9,-8.6
O=C(O)c1cc(N/N=C/C=C/c2ccccc2)ccc1Cl,38.8,1.0,6.3,0.1,-2.3,87.4*
COC(=O)C1=C(C)NC2=C(C(=O)CC(C)(C)C2)C1c1ccccn1 (stereo unspecified),70.5*,39.9,-0.5,-1.8,8.4,123.0*
N#CC1=C(N)Oc2cc(O)ccc2C1c1cccnc1 (stereo unspecified),-8.5,14.5,0.6,-4.9,38.0*,-18.3
CCC1=NN(C(=O)Cc2ccc([N+](=O)[O-])cc2)C(O)(c2ccncc2)C1 (stereo unspecified),-1.6,16.1,-0.6,0.1,17.6*,-1.6
CCN(CC)CC(=O)Nc1ccc2c(c1)N(C(=O)CN(CC)CC)c1ccccc1CC2,2.5,-1.0,-0.3,0.9,3.8,3.2
CSc1nc(NNC=O)cc(Oc2ccc(NC(C)=O)cc2)n1,.,.,.,.,2.7,.
COCCNC(=S)NCc1ccc2[nH]c3c(c2c1)CCCC3,-9.0,13.4,0.2,-1.4,19.3*,-21.6
COc1ccc(/C=C2\Oc3cc(OC(=O)N4CCOCC4)ccc3C2=O)cc1,-17.6,-3.9,0.8,-1.7,22.1*,-0.8
O=C(Nc1cnccn1)c1cccc(C(F)(F)F)c1,-0.9,-8.8,1.6,0.0,0.3,0.1
Brc1ccc(CN2CCCCCC2)cc1,.,.,.,.,1.0,.
CN1/C(=C\C(=O)c2cccc([N+](=O)[O-])c2)Sc2ccccc21,.,.,.,.,-1.3,.
COc1ccc(Cn2c(O)c(C=Nc3ccc(C)cc3)c3ccccc3c2=O)cc1,-55.3,5.8,1.1,3.8,-3.6,-83.9
Cc1ccc(S(=O)(=O)C(C#N)c2nc3ccccc3nc2N2CCN(C)CC2)cc1C (stereo unspecified),14.5,-4.6,0.8,1.0,93.5*,45.6
CC(=O)N(c1ccccc1)c1nnc(-c2cnc(C)cn2)s1,2.1,23.0,36.9,76.4*,-2.3,-4.1
N#C/C(=C\c1ccccc1Cl)C(=O)Nc1ccccn1,.,.,.,.,44.2*,.
Cc1cc(NC(=O)CSc2ncnc3c2cnn3-c2cccc(Cl)c2)no1,1.4,2.6,0.9,0.0,0.7,-0.5
Cn1c(=O)c(C(=O)COC(=O)c2cc(-c3ccco3)nc3ccccc23)c(N)n(Cc2ccccc2)c1=O,-3.3,61.3*,-1.3,-4.1,4.8,-17.8
N=c1c(C(=O)NC2CCCC2)cc2c(=O)n3ccccc3nc2n1CC1CCCO1 (stereo unspecified),.,.,.,.,173.7*,.
O=C(COC(=O)c1cccc(C(F)(F)F)c1)NCc1ccccc1,-3.6,1.3,0.2,0.9,7.3,-2.1
SMILES,Runt-CBFb FRET,Hck Nef HTS,L929 necroptosis,TNF necrop inh,RanGTP-Imp inh,Runt-SMMHC FRET
O=C(O)c1ccc(N=Cc2c(O)ccc3oc4c(c23)CCCC4)cc1,-9.4,-60.2,0.6,-16.9,-2.4,-18.4
CCOC(=O)/C(C#N)=C/c1c(Oc2cccc(C)c2)nc2ccccn2c1=O,-3.9,23.2,0.4,3.1,3.1,3.3
O=C(O)/C=C/c1coc2ccccc2c1=O,1.6,0.4,0.1,1.5,35.4*,2.7
Cc1cccn2c(=O)c(/C=C(\C#N)C(N)=O)c(N3CCN(Cc4ccc5c(c4)OCO5)CC3)nc12,121.9*,1.3,-0.3,0.9,7.8,.
Cc1nn(C(C)C(=O)N/N=C/c2ccc(N(C)C)cc2)c(C)c1[N+](=O)[O-] (stereo unspecified),1.5,8.8,2.1,0.3,-1.5,-1.1
CCOc1cc(NS(=O)(=O)c2ccc(NC(C)=O)cc2)c(OCC)cc1NC(=O)C(C)C,2.8,1.8,0.2,-1.1,18.0*,7.5
Cc1[nH]n(-c2ccccc2)c(=S)c1C=Nc1ccc([N+](=O)[O-])cc1,-7.4,3.5,-0.2,2.1,.,73.8*
N#CC1=C(N)Oc2cc(O)c(Cl)cc2C1c1cccnc1 (stereo unspecified),.,.,.,.,52.1*,.
COC(=O)c1ccc(OS(=O)(=O)N(C)C)cc1,1.2,-16.0,1.1,0.6,2.5,-2.6
c1ccc(-c2nc(N3CCCC3)nc3ccccc23)cc1,6.6,-1.5,1.3,-1.8,34.2*,18.7
O=C(Nc1ccc2c(c1)OCCO2)C1CCCN(S(=O)(=O)c2cnc[nH]2)C1 (stereo unspecified),-0.9,13.6,0.6,0.8,143.1*,3.5
COc1cccc(-n2cnc3sc(C)cc3c2=O)c1,0.2,19.4,0.2,-0.2,0.8,3.7
CCn1c(CNC(=O)c2ccco2)nnc1SCC(=O)Nc1ccccc1Cl,.,.,.,.,2.3,.
CC1=C(C(=O)OCC2CCCO2)C(c2ccncc2)C2=C(CCCC2=O)N1 (stereo unspecified),19.2,9.4,0.9,0.0,8.2,50.1
CC(/C=C1\SC(=S)N(C(C(=O)O)c2ccccc2)C1=O)=C\c1ccccc1 (stereo unspecified),-21.6,74.8*,1.5,3.8,2.1,-23.4
Cc1cccc(-n2c(=O)c(C#N)cc3c(=O)n4ccccc4nc32)c1,19.5,199.1*,-0.1,-1.4,127.6*,59.0*
Cc1cccc(NC(=S)N2CCCCC2c2cccnc2)c1C (stereo unspecified),1.0,-2.3,0.5,-0.1,3.1,-0.9
Cc1cccn2c(=O)c3cc(C(=O)NC4CCCCCC4)sc3nc12,.,.,.,.,18.6*,.
N#CC1=C(N)Oc2n[nH]c(-c3ccc(F)cc3)c2C1c1cccnc1 (stereo unspecified),-0.6,2.8,0.3,-4.5,2.6,0.5
Cc1cc(C(=O)OCC(=O)Nc2cccc(S(N)(=O)=O)c2)c2ccccc2n1,1.6,-74.3,1.1,0.1,1.1,-6.8
CN(C)/C=C/C(=O)c1ccc2noc(-c3ccccc3)c2c1,.,.,.,.,4.7,.
